From ChEMBL document CHEMBL4316599, “Synthesis, in vitro and in vivo biological evaluation of substituted 3-(5-imidazo[2,1-b]thiazolylmethylene)-2-indolinones as new potent anticancer agents” (Eur J Med Chem, 2019)
The source made the active and inactive calls. The calls are words filed in the database; no cut-off is given here.

How the values were obtained:
CNS carcinoma cell = test: Cytotoxicity against human CNS cancer cells after 48 hrs by SRB assay; assay type: functional
Summary of the method: (§1)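 NCI-60 screen: single-dose pass at 10^-5 M, then a five-concentration assay from 10^-9 to 10^-4 M (highest 100 μM). Exposure was 48 h under standard NCI protocols. GI50, TGI and LC50 were derived per cell line and averaged by subpanel. Repeated tests are the mean of two experiments.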

NSCLC = test: Cytotoxicity against human NSCLC cells after 48 hrs by SRB assay; assay type: functional; summary of the method: as §1
Ovarian carcinoma cell = test: Cytotoxicity against human ovarian cancer cells after 48 hrs by SRB assay; assay type: functional; summary of the method: as §1
[1] = Cytotoxicity against human PBL after 72 hrs by MTT assay; assay type: cell-based; conditions: peripheral blood lymphocytes (PBL)
Summary of the method: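 Lymphocytes from healthy donors were isolated on a Lymphoprep gradient and held overnight in RPMI-1640 with 10% FBS. Non-adherent cells were set at 5×10^5 cells/mL, either resting or stimulated with 2.5 μg/mL PHA. Cells were exposed to a range of compound concentrations for 72 h and viability read by MTT. GI50 is the mean ± SEM of three separate experiments.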

Tubulin = Tubulin (Bos taurus, UniProt Q6B856+Q862L2+Q862F3); test: Inhibition of bovine brain tubulin polymerization after 20 mins by spectrophotometric analysis
Summary of the method: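 Bovine brain tubulin (10 μM) in glutamate buffer preincubated with varying compound levels at 30 °C, then chilled to 0 °C. GTP added to 0.4 mM final, then warmed to 30 °C. Assembly followed by turbidity at 350 nm. IC50 is the concentration halving the extent of assembly after 20 min.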

Tubulin (Bos taurus) = Tubulin (Bos taurus) (UniProt Q6B856+Q862L2+Q862F3); test: Inhibition of [3H]colchicine binding to bovine brain tubulin at 5 uM after 20 mins relative to control
Summary of the method: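 Reaction mixtures held 1 μM tubulin, 5 μM [³H]colchicine and test compound at 5 or 50 μM. Read-out was percent inhibition of colchicine binding.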

HeLa [2] = test: Cell cycle arrest in human HeLa cells assessed as accumulation of cells at G2/M phase after 24 hrs by propidium iodide staining-based flow cytometric analysis; assay type: functional
Summary of the method: (§2)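 Cells exposed to a range of concentrations for 24 h (HeLa at 5×10^5 cells), then fixed in ice-cold 70% ethanol. Lysis buffer with RNase A and 0.1% Triton X-100 was applied before PI staining. DNA content was read by flow cytometry and G1/S/G2/M fractions taken from DNA histograms. Mean ± SEM of two independent experiments.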

HT-29 [3] = test: Cell cycle arrest in human HT-29 cells assessed as accumulation of cells at G2/M phase after 24 hrs by propidium iodide staining-based flow cytometric analysis; assay type: functional; summary of the method: as §2
A549 [4] = test: Cell cycle arrest in human A549 cells assessed as accumulation of cells at G2/M phase at 50 nM after 24 hrs by propidium iodide staining-based flow cytometric analysis relative to control; assay type: functional; summary of the method: as §2
HeLa [5] = test: Cell cycle arrest in human HeLa cells assessed as reduction in accumulation of cells at G1 phase up to 1000 nM after 24 hrs by propidium iodide staining-based flow cytometric analysis; assay type: functional; summary of the method: as §2
HT-29 [6] = test: Cell cycle arrest in human HT-29 cells assessed as reduction in accumulation of cells at S phase up to 1000 nM after 24 hrs by propidium iodide staining-based flow cytometric analysis; assay type: functional; summary of the method: as §2
A549 [7] = test: Cell cycle arrest in human A549 cells assessed as reduction in accumulation of cells at S phase up to 600 nM after 24 hrs by propidium iodide staining-based flow cytometric analysis; assay type: functional; summary of the method: as §2
K562 [8] = test: Cytotoxicity against human K562 cells after 48 hrs by SRB assay; assay type: functional, cell-based
K562 [9] = test: Cell cycle arrest in human K562 cells assessed as mitotic index at 5 times IC50 by Giemsa staining-based assay (reference value: 3%); assay type: functional
HeLa [10] = test: Cell cycle arrest in human HeLa cells assessed as decrease in p-cdc25c expression at 50 to 250 nM after 24 hrs by Western blot analysis; assay type: functional, cell-based
Summary of the method: (§3)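 HeLa cells treated 24 h, washed in ice-cold PBS and lysed on ice 30 min. Lysates were spun at 15000 x g, 4 °C. 10 µg protein run on SDS-PAGE and blotted to PVDF. Blots were blocked in 5% BSA overnight at 4 °C and probed 2 h at room temperature. Detection by HRP-secondary and ECL, with bands normalized to β-actin as fold of untreated. Three independent experiments, one-way ANOVA/Dunnett.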

HeLa [11] = test: Induction of apoptosis in human HeLa cells at 250 nM after 24 to 48 hrs by Annexin V-FITC/propidium iodide staining-based flow cytometric analysis; assay type: functional, cell-based
Summary of the method: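 HeLa cells exposed 24 or 48 h to 250, 500 or 1000 nM; annexin-V-FITC plus PI double staining for surface phosphatidylserine and DNA, measured by flow cytometry. Mean ± SEM of three independent experiments.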

HeLa [12] = test: Induction of mitochondrial membrane depolarization in human HeLa cells at 250 to 500 nM after 6 to 48 hrs by JC-1 staining-based assay; assay type: functional, cell-based; conditions: TDE = time-dependent effect
Summary of the method: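 HeLa cells treated at 250-500 nM for 6, 12, 24 or 48 h, then stained with JC-1. Percentage of cells with low mitochondrial membrane potential measured by flow cytometry. Mean ± SEM of three independent experiments.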

HeLa [13] = test: Induction of apoptosis in human HeLa cells assessed as increase in cleaved PARP levels at 50 nM after 24 hrs by Western blot analysis; assay type: functional, cell-based; summary of the method: as §3
B16-BL6 = test: Antitumor activity mouse B16-BL6 cells implanted in C57BL/6 mouse assessed tumor growth inhibition at 15 mg/kg, ip dosed every other day for 18 days relative to control; assay type: functional; conditions: 432 h, read-out: TGI
Summary of the method: (§4)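 Syngeneic allograft: C57BL/6 mice, six weeks old, given 2.5×10^5 BL6-B16 or E0771 cells subcutaneously in the dorsolateral flank in PBS. Dosing began at about 100 mm³. Test compound or reference was given intraperitoneally every other day in 50 μL DMSO, with DMSO vehicle controls. Tumor volume was compared with the vehicle group, 5 animals per group, mean ± SEM, by 2-way ANOVA with Bonferroni correction.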

E0771 [14] = test: Antitumor activity mouse E0771 cells implanted in C57BL/6 mouse assessed tumor growth inhibition at 15 mg/kg, ip dosed every other day for 20 days relative to control; assay type: functional; conditions: 480 h, read-out: TGI; summary of the method: as §4
E0771 [15] = test: Antitumor activity mouse E0771 cells implanted in C57BL/6 mouse assessed tumor growth inhibition at 7.5 mg/kg, ip dosed every other day for 20 days relative to control; assay type: functional; conditions: 480 h, read-out: TGI; summary of the method: as §4
[16] = Toxicity in C57BL/6 mouse implanted with mouse E0771 cells assessed as effect on body weight at 7.5 to 15 mg/kg, ip dosed every day for 20 days; assay type: organism-based; conditions: in vivo, 480 h, in the assay text read “every other day” for “every day”
Summary of the method: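 C57BL/6 mice, six weeks old, received 2.5×10^5 BL6-B16 or E0771 cells s.c. in the dorsolateral flank in PBS. Dosing began once tumours reached about 100 mm³: 7.5 or 15 mg/kg i.p. every other day in 50 μL DMSO. Vehicle and CA-4P 30 mg/kg served as controls. Body weight was monitored, with 5 animals per group.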

O=C1Nc2c(ccc3ccccc23)C1=Cc1c(-c2ccncc2)nc2sccn12
GI50 (CNS carcinoma cell): 0.04 µM
TGI (CNS carcinoma cell): 79.8 µM
CC50 (CNS carcinoma cell; read-out: LC50 (the source's name)): 94.3 µM
GI50 (NSCLC): 11.1 µM
LC50 (NSCLC): 97.9 µM
TGI (NSCLC): 79.9 µM
GI50 (Ovarian carcinoma cell): 0.05 µM
LC50 (50% lethal concentration) (Ovarian carcinoma cell): 80 µM
TGI (Ovarian carcinoma cell): 73.8 µM
GI50 at 72 h [1]: 4.5 µM
IC50 (Tubulin): 14 µM
inhibition (Tubulin (Bos taurus)): 25%
Activity (HeLa [2]): Dose-dependent effect
Activity (HT-29 [3]): Dose-dependent effect
Activity (A549 [4]): >80%
Activity (HeLa [5]): Active
Activity (HT-29 [6]): Active
Activity (A549 [7]): Active
Activity (K562 [8]): Dose-dependent effect
Activity (K562 [9]): 35%
Activity (HeLa [10]): Active
Activity (HeLa [11]): Active
Activity (HeLa [12]): Tde
Activity (HeLa [13]): Active
inhibition in vivo at 15 mg/kg (B16-BL6): 29.4%
inhibition in vivo at 15 mg/kg (E0771 [14]): 56.8%
inhibition in vivo at 7.5 mg/kg (E0771 [15]): 51.8%
Activity [16]: Non-Toxic
